{"source": "ChEMBL document CHEMBL5678802", "about": "“Small-molecule p21-activated kinase inhibitor PF-3758309 is a potent inhibitor of oncogenic signaling and tumor growth” (Proc Natl Acad Sci U S A, 2010)", "key": {"[1]": {"target": "T1, Serine/threonine-protein kinase D1 (Homo sapiens, UniProt Q15139)", "T1 sequence (Q15139 whole entry)": "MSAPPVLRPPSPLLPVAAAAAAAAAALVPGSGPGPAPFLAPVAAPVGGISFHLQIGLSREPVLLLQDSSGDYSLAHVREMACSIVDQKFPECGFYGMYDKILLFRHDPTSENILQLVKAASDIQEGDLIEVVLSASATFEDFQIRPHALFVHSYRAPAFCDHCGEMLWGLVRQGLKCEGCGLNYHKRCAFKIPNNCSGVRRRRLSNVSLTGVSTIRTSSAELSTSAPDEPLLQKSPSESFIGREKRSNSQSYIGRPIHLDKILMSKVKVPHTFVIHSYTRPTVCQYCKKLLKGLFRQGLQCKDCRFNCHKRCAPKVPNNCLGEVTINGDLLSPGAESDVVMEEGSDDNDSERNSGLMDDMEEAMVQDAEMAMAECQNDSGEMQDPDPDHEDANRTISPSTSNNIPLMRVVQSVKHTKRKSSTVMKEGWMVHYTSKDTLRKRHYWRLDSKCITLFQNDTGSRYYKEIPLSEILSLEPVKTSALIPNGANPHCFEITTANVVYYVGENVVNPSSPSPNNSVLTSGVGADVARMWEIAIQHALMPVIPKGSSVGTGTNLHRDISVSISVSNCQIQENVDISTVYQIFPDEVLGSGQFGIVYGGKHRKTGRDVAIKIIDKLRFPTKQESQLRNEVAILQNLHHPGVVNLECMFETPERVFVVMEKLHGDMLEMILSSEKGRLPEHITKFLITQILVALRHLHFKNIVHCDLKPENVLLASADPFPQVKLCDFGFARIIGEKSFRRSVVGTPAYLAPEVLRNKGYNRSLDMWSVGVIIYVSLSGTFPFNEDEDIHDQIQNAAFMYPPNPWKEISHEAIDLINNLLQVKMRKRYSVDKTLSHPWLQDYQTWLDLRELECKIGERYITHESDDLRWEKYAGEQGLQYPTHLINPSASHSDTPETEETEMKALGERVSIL", "experiment": "Inhibition of human PKCmu in presence of ATP"}, "[2]": {"target": "Tyrosine-protein kinase Fyn (Homo sapiens, UniProt P06241)", "sequence (P06241 2-537 limits assumed)": "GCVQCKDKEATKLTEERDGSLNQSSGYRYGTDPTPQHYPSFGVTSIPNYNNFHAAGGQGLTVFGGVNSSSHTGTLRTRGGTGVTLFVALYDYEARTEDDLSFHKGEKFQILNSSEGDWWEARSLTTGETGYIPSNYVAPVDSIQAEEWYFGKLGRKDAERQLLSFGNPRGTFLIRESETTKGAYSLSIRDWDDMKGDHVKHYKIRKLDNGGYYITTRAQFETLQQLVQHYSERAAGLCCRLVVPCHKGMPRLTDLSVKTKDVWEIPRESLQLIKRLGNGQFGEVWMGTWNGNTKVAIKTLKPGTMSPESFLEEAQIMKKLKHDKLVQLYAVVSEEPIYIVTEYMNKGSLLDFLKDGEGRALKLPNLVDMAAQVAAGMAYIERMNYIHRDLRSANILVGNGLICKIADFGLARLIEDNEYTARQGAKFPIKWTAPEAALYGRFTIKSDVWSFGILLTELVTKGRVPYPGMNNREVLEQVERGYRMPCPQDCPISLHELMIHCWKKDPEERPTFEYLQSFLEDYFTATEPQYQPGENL", "experiment": "Inhibition of human FYN in presence of ATP relative to control", "conditions": "concentration not given here"}, "[3]": {"experiment": "Antiproliferative activity against human PaTu 8902 cells assessed as inhibition of cell proliferation incubated for 3 days by CellTiter-Glo Luminescent Cell Viability Assay", "format": "functional, cell-based", "conditions": "PaTu 8902, 72 h", "method_in_brief": "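Cells of each line were plated in 384-well plates on day 1 and exposed to compound from day 2 for 3 days. On day 5 all medium was aspirated. Viable cell number was read by CellTiter-Glo luminescence, which quantifies cellular ATP.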"}, "[4]": {"target": "Serine/threonine-protein kinase D1 (Homo sapiens) (UniProt Q15139)", "experiment": "Inhibition of human PKCmu in presence of ATP relative to control", "conditions": "concentration not given here"}, "[5]": {"target": "T2, cGMP-dependent protein kinase 1 (Homo sapiens, UniProt Q13976)", "T2 sequence (Q13976 whole entry)": "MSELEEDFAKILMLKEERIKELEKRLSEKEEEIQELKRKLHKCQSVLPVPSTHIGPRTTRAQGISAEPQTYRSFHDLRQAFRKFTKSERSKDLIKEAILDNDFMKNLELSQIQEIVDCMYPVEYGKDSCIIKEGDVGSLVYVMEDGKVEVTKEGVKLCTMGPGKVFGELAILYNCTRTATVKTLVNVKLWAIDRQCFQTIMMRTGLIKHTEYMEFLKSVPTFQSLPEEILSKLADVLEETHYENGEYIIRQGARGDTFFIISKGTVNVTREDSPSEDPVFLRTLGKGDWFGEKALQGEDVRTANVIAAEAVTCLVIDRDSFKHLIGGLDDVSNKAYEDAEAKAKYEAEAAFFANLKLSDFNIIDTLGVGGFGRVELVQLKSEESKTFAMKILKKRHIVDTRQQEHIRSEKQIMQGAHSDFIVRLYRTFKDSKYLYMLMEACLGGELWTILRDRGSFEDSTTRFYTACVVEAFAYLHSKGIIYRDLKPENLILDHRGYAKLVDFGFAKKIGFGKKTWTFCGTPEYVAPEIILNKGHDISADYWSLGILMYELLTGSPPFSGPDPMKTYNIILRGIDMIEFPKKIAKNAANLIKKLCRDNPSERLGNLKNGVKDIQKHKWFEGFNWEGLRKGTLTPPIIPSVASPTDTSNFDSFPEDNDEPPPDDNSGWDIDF", "experiment": "Inhibition of human PRKG1 in presence of ATP"}, "HuP-T4": {"test_system": "HuP-T4", "experiment": "Antiproliferative activity against human HuP-T4 cells assessed as inhibition of cell proliferation incubated for 3 days by CellTiter-Glo Luminescent Cell Viability Assay", "format": "functional, cell-based", "conditions": "HuP-T4, 72 h", "method_in_brief": "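Cancer cell lines seeded in 384-well plates on day 1; compound added on day 2 and left for 3 days. On day 5 all medium was aspirated, and viable cells were quantified by CellTiter-Glo luminescence, which measures cellular ATP. Dose-dependent effects on proliferation were determined.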"}, "HCT-116 [6]": {"test_system": "HCT-116", "experiment": "Antitumor activity against human HCT-116 cells xenografted in nude mouse assessed as tumor growth inhibition at 0.12 mg/kg administered via pump for 9 days relative to control", "format": "functional", "conditions": "HCT-116, 216 h, time 9 day, read-out: TGI"}, "NCI-H1993": {"test_system": "NCI-H1993", "experiment": "Inhibition of anchorage independent cell growth in human NCI-H1993 cells incubated for 6 days by Alamar blue reagent based fluorescence plate reader analysis", "format": "functional", "conditions": "NCI-H1993, 144 h"}, "HCT-116 [7]": {"test_system": "HCT-116", "experiment": "Antitumor activity against human HCT-116 cells xenografted in nude mouse assessed as increase in caspase 3 activation at 15 to 25 mg/kg, po administered twice daily for 6 days by immunohistochemical analysis", "format": "functional, organism-based", "conditions": "dose 15-25 mg/kg, time 6.0 day", "method_in_brief": "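HCT116 cells (2 × 10^6 in 0.15 mL 1:1 Matrigel:PBS) were implanted s.c. in nude mice. At 300–350 mm3, mice were randomized into groups of five and dosed orally twice daily with vehicle, 15 or 25 mg/kg. Tumors were harvested on days 2, 3 and 6, paraformaldehyde-fixed and IHC-stained for caspase 3 (1:200). Three serial sections were scored 0–4 (0 = <2% to 4 = >7% positive cells).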"}, "HCT-116 [8]": {"test_system": "HCT-116", "experiment": "Antitumor activity against human HCT-116 cells xenografted in nude mouse assessed as reduction in BAD phosphorylation at S112 residue at 15 to 150 mg/kg/day administered via pump for 18 hrs by Reverse-Phase protein array analysis", "format": "functional, organism-based", "conditions": "dose 15-150 mg/kg/day"}, "M24met": {"test_system": "M24met", "experiment": "Antitumor activity against human M24met cells xenografted in nude mouse assessed as tumor growth inhibition at 15 mg/kg, po administered once daily for 9 to 18 days relative to control", "format": "functional", "conditions": "time 9-18 day, read-out: TGI"}, "[9]": {"target": "Ribosomal protein S6 kinase alpha-1 (Homo sapiens, UniProt Q15418)", "sequence (Q15418 whole entry)": "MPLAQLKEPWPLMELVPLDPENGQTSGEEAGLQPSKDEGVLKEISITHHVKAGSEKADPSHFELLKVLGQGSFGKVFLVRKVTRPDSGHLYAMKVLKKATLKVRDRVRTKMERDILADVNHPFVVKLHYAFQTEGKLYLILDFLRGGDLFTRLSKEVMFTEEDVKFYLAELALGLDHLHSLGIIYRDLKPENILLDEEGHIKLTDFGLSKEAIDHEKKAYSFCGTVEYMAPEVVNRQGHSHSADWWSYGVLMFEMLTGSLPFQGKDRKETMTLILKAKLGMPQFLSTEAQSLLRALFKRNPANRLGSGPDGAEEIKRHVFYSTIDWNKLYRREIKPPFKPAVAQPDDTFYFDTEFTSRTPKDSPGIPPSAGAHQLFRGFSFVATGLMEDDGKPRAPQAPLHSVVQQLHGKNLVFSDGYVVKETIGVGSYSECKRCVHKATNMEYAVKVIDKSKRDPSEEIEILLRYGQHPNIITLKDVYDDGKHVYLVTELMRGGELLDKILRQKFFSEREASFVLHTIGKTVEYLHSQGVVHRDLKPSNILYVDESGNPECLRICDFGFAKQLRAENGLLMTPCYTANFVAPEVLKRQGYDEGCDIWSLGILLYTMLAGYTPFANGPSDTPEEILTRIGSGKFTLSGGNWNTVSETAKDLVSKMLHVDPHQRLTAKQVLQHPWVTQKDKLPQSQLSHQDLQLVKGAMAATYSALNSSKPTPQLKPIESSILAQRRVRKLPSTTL", "experiment": "Inhibition of human RSK1 in presence of ATP relative to control", "conditions": "concentration not given here"}, "[10]": {"target": "Protein kinase C theta type (Homo sapiens, UniProt Q04759)", "sequence (Q04759 whole entry)": "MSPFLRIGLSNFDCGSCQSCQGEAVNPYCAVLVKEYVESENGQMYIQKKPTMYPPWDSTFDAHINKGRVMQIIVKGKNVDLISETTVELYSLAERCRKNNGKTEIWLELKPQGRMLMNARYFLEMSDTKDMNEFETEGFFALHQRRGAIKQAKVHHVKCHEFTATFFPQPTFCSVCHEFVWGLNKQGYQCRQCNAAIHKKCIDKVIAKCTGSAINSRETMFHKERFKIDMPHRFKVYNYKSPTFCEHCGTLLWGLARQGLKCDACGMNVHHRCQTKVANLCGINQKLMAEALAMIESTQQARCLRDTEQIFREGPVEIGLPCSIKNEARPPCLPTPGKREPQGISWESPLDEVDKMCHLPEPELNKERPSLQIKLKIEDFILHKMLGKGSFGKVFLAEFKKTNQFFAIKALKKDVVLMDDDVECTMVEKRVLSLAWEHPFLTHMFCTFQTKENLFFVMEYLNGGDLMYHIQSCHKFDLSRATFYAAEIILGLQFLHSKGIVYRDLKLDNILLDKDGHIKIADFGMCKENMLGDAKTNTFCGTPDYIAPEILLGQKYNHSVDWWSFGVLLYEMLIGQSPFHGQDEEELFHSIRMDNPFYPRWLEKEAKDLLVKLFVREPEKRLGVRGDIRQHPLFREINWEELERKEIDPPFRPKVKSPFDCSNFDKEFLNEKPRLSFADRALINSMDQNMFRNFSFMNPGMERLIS", "experiment": "Inhibition of human PKCtheta assessed as inhibition constant in presence of ATP"}, "HCT-116 [11]": {"test_system": "HCT-116", "experiment": "Downregulation of camptothecin-induced phospho-S810-GEF-H1 level in human HCT-116 cells at 1 uM preincubated with compound for 15 mins followed by camptothecin stimulation and measured after 20 hrs by Western blot analysis", "format": "functional, cell-based", "conditions": "time 20.25 hrs"}}, "note": "Activity calls are given as the source filed them. The rule behind the calls is not given here."}
{"smiles": "Cc1nc(Nc2n[nH]c3c2CN(C(=O)N[C@H](CN(C)C)c2ccccc2)C3(C)C)c2sccc2n1", "note": "[PF-03758309]", "values": [{"measurement": "IC50", "setting": "[1]", "value": 21, "unit": "nM"}, {"measurement": "inhibition", "setting": "[2]", "value": 95, "unit": "%"}, {"measurement": "IC50", "setting": "[3]", "value": 27, "unit": "nM"}, {"measurement": "inhibition", "setting": "[4]", "value": 96, "unit": "%"}, {"measurement": "IC50", "setting": "[5]", "value": 34, "unit": "nM"}, {"measurement": "IC50", "setting": "HuP-T4", "value": 231, "unit": "nM"}, {"measurement": "inhibition in vivo at 0.12 mg/kg", "setting": "HCT-116 [6]", "value": 16, "unit": "%"}, {"measurement": "IC50", "setting": "NCI-H1993", "value": 11.9, "unit": "nM"}, {"measurement": "Activity", "setting": "HCT-116 [7]", "value": "Active"}, {"measurement": "Activity", "setting": "HCT-116 [8]", "value": "Active"}, {"measurement": "inhibition in vivo at 15 mg/kg", "setting": "M24met", "value": 72, "unit": "%"}, {"measurement": "inhibition", "setting": "[9]", "value": 101, "unit": "%"}, {"measurement": "Ki", "setting": "[10]", "value": 10, "unit": "nM"}, {"measurement": "Activity", "setting": "HCT-116 [11]", "value": "Active"}]}
